Rows were chosen to be rich in hits. Some 3.7% of all compounds tested hit in one or more screens of this group.
E-sel inducer – E-selectin induction in HUVECs, primary screen, imaging, HUVEC, immunofluorescence imaging, single point; activation, % at 7.58 µM; P16581; 260,000 tested, 0.37% active; normalized: neutral wells 0, TNF-alpha wells 100;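 active = mean E-selectin-positive cell signal at least 10% of the positive control, reached in at least 60% of replicates, without over 20% cell loss; inconclusive = no rule given, readout overlaps actives, possibly toxicity-flagged; inactive = the rest, including those meeting only one limit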
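Read-out: % PE-positive cells | Test system: HUVEC | Doses: One compound dose added by pin transfer | Buffer or medium: EGM-2 over gelatin coat | Signal: Immunofluorescence imaging | Benchmarks: TNF-alpha, DMSO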
F508del corr – F508del CFTR correction, initial screen, CFBE line, single point; activity (quench increase), % at 7.58 µM; 350,000 tested, 0.36% active; CFBE cells, YFP halide quenching; stimulated with forskolin plus potentiator P3; % fluorescence drop versus neutral controls;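 active = mean added fluorescence quench of at least 8% versus neutral control, with both replicates also reaching 8%; inconclusive = only one of the mean or replicate conditions met; inactive = mean below 8% and not both replicates reaching 8%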;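 note: cells transiently co-express mutant CFTR-F508del with the halide-sensitive YFP; corrector assay measuring rescue of mutant channel to the surface after 24 h compound exposure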
ERAP1 HTS inh – human ERAP1 aminopeptidase inhibitors, primary screen, biochemical, single point, plate reader | Endoplasmic reticulum aminopeptidase 1 (Homo sapiens), Q9NZ08 | recombinant ERAP1, Leu-AMC fluorescence, 60 min | inhibition, % at 10.7 µM | 340,000 tested, 0.15% active | AID 652197, 2013;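 active = mean replicate inhibition of at least 30%, or all replicates individually reaching that 30% level; inactive = mean below 30% and not every replicate reaching it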
Target sequence (Q9NZ08 whole entry, looked up): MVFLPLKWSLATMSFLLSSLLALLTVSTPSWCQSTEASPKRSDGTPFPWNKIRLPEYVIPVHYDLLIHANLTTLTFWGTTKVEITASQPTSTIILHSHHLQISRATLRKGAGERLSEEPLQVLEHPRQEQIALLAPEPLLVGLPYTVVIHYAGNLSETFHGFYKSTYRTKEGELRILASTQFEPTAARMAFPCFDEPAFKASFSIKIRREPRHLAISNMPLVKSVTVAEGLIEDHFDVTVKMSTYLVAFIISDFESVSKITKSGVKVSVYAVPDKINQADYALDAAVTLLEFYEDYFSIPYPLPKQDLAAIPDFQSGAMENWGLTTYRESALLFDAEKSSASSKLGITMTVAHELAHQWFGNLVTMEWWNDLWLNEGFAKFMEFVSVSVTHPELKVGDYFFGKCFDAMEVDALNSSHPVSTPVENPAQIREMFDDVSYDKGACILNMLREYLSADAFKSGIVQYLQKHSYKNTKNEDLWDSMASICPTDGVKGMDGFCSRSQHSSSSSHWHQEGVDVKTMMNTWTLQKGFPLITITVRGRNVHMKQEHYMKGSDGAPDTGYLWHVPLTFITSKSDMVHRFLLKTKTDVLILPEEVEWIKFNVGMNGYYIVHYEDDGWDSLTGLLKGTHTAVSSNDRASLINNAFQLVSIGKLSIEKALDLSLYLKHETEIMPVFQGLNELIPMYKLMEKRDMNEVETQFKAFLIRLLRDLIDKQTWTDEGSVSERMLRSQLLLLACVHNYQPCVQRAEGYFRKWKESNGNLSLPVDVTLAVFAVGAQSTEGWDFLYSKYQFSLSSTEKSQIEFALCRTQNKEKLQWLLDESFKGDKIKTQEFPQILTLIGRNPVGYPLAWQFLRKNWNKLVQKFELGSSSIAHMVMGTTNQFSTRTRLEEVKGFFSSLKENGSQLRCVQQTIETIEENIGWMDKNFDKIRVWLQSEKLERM
FGF22 binding – binders of human FGF22 protein, primary screen, FGF22 synaptogenesis inhibitor project, biophysical, thermal shift, single point; Fibroblast growth factor 22 (Homo sapiens), Q9HCT0; recombinant FGF22 thermal shift, SYPRO orange fluorescence; percent of sucrose octasulfate shift, DMSO zero; activity (Tm shift, normalised), % at 9.99 µM; 340,000 tested, 1.5% active; AID 651658, 2012;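 active = mean Tm shift, scaled 0 neutral to 100 positive control, at about 1.3% or above, every replicate too, limit read from the data; inconclusive = no clear call, values can overlap the other calls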
DENV2 CPE – inhibitors of DENV2 cytopathic effect, primary screen, cell-based, plate reader, single concentration; CPE inhibition, % at 9.99 µM; DENV2-infected cells, cytopathic effect rescue; 350,000 tested, 1.7% active; AID 651640, 2012; in the data active = CPE inhibition above about 20%, passing the limit was not always enough; inconclusive = no clear call, values can overlap the other calls; tested in BHK-21 cells
Large screens that a line does not name were inactive; ! = not active in a repeat.

CCC(=O)N1CC2(CCN(Cc3nccs3)CC2)c2c(n(C)c3cc(OC)ccc23)[C@H]1CO	none
C[C@H](CO)N1C[C@H](C)[C@H](CN(C)C(=O)Nc2ccc3c(c2)OCO3)OCCCC[C@H](C)Oc2ccc(NC(=O)Nc3ccc(C(F)(F)F)cc3)cc2C1=O	none
C[C@@H]1CN([C@@H](C)CO)S(=O)(=O)c2ccc(-c3cncnc3)cc2O[C@H]1CN(C)C(=O)C1CC1	none (no result: ERAP1 HTS inh, FGF22 binding, DENV2 CPE)
Cn1ncc(Br)c1C(=O)NC1CCCCCCC1	none
CC(=O)OCC1=C(C(=O)O)N2C(=O)C(NC(=O)Cn3nc(C(F)F)c(Cl)c3C)C2SC1 (stereo unspecified)	FGF22 binding 43 (no result: E-sel inducer)
CCOC(=O)c1cc(S(=O)(=O)N2CCc3ccccc32)cn1C	DENV2 CPE 39 (no result: E-sel inducer)
C[C@@H]1CCCCO[C@H](CN(C)C(=O)Nc2ccc3c(c2)OCO3)[C@H](C)CN([C@@H](C)CO)C(=O)c2cc(NC(=O)Nc3ccccc3)ccc2O1	DENV2 CPE 23.0 (no result: E-sel inducer)
C[n+]1ccccc1/C=C/c1cc(Br)ccc1O	none (no result: E-sel inducer)
O=C(Nc1ccc2c(c1)[C@H]1C[C@@H](CC(=O)N3CCCCC3)O[C@@H](CO)[C@H]1O2)c1cccnc1	none
C#CCCCCCCCCC(=O)NCCCC	FGF22 binding 43.3
O=C1CN(Cc2ccc(F)cc2)C[C@H]2[C@@H](c3ccc(-c4cccnc4)cc3)[C@H](CO)N12	DENV2 CPE 24 (no result: FGF22 binding)
c1ccc(Nc2cccc3c(Nc4ccccc4)cccc23)cc1	none (no result: ERAP1 HTS inh, DENV2 CPE)
Cc1noc(C)c1C(=O)N1CCC1(C)C(=O)NS(=O)(=O)Cc1cccc(Cl)c1 (stereo unspecified)	FGF22 binding 44
C[C@H]1CN([C@@H](C)CO)C(=O)c2cc(Br)cnc2O[C@@H]1CN(C)C(=O)CN(C)C	none
O=C(c1ccccc1Br)N1CCN(Cc2ccc3c(c2)OCO3)CC1	DENV2 CPE 50
Cc1nc2ccc(C(=O)Nc3cccc(NS(C)(=O)=O)c3)cn2c1N(C)C(=O)CCc1ccccc1	none
COCCNC(=O)NC12CC3(C)CC(C)(CC(C)(C3)C1)C2	F508del corr 10.1
Cc1ccc(S(=O)(=O)N(C)C[C@H]2Oc3ccc(NC(=O)C4CC4)cc3CC(=O)N([C@@H](C)CO)C[C@@H]2C)cc1	none
CC(=O)OCC1OC(COC(C)=O)(c2ccc(C)cc2)C(OC(C)=O)C1OC(C)=O (stereo unspecified)	FGF22 binding 51
CCN(C[C@@H]1[C@@H](c2ccc(-c3ccccc3)cc2)[C@H](CO)N1C(C)=O)C(C)=O	DENV2 CPE 22
CC(C)C#Cc1ccc([C@@H]2[C@@H](CO)N3C(=O)CN(C(=O)C4CCCCC4)C[C@H]23)cc1	none
CC(C)c1cn(CC[C@H]2CC[C@H](NS(=O)(=O)Cc3ccccc3)[C@H](CO)O2)nn1	none
O=C(N[C@@H]1CC[C@@H](CC(=O)N2CCc3ccccc3C2)O[C@H]1CO)C1CCOCC1	none
Cc1cccc(-c2ccc([C@H]3[C@H]4CN(C(=O)NC5CCCCC5)CC(=O)N4[C@H]3CO)cc2)c1	none (no result: FGF22 binding)
COCC(=O)Nc1ccc2c(c1)[C@@H]1C[C@H](CC(=O)OC)O[C@H](CO)[C@@H]1O2	DENV2 CPE 28!
CCN(CC)c1ccc(/C=N/N2CCN(Cc3ccccc3Cl)CC2)cc1	none (no result: E-sel inducer)
COc1ccc2c3c(n(C)c2c1)[C@@H](CO)N(C(=O)CC1CC1)CC31CCN(C(=O)CC2CC2)CC1	none
COc1cc(/C=C2/SC(=Nc3ccc(O)cc3)NC2=O)cc(OC)c1O	F508del corr 14.6
O=C(c1ccccc1F)N1CC[C@@H]2[C@H]1c1cc(Br)ccc1N[C@@H]2CO	none
C[C@@H]1CCCCO[C@H](CN(C)C(=O)c2ccccc2)[C@H](C)CN([C@@H](C)CO)C(=O)c2cc(NC(=O)Nc3ccc(F)cc3)ccc2O1	FGF22 binding 1.3
COc1cccc(=O)c2c(C)n(CC(=O)c3ccccc3)c(C)c12	FGF22 binding 43.6
C[C@H](CO)N1C[C@H](C)[C@H](CN(C)C(=O)C2CCC2)Oc2ncc(C#CC(C)(C)O)cc2C1=O	none
N#Cc1ccsc1NC(=O)CN1CCN(Cc2ccccc2)CC1	FGF22 binding 43 (no result: E-sel inducer)
COCOc1cccc(CN2CCC2(C)C(=O)Nc2ccc(C)c(O)c2)c1 (stereo unspecified)	F508del corr 8.8
CN(C)C(=O)C[C@H]1CC[C@H]2[C@H](COc3ccc(NC(=O)C4CCCC4)cc3C(=O)N2C)O1	none (no result: FGF22 binding)
CO[C@@H]1CN(C)C(=O)c2cc(NC(=O)c3ccc4c(c3)OCO4)ccc2OC[C@@H](C)N(CCC(F)(F)F)C[C@H]1C	DENV2 CPE 23
COc1ccc(-n2c(=O)c3ccccc3n(CC(=O)NCC3CCCO3)c2=O)cc1 (stereo unspecified)	FGF22 binding 44 (no result: E-sel inducer)
C[C@@H]1CN([C@@H](C)CO)C(=O)Cc2cc(NC(=O)Nc3ccc4c(c3)OCO4)ccc2O[C@H]1CN(C)C(=O)Nc1ccc(F)cc1	DENV2 CPE 45.3 (no result: ERAP1 HTS inh)
O=C(Cc1ccccc1)N1CCN(C(=O)c2ccc([N+](=O)[O-])cc2)CC1	FGF22 binding 45.2 (no result: E-sel inducer)
C[C@@H]1CN([C@@H](C)CO)C(=O)c2cc(NS(=O)(=O)c3cccs3)ccc2O[C@@H](C)CCCCO[C@H]1CN(C)C(=O)Nc1ccc(F)cc1	none
C[C@H](CO)N1C[C@H](C)[C@H](CN(C)C(=O)C2CCCCC2)Oc2cc(-c3cccnc3)ccc2S1(=O)=O	none
CCOC(=O)C1=C(C)NC(C)=C(C(=O)OCC)C1C(=O)OCC(=O)N1CCC(C)CC1	FGF22 binding 43.3
COc1ccc(CN(C)C[C@H]2OCCCC[C@@H](C)Oc3ccc(NC(=O)CCCN(C)C)cc3C(=O)N([C@@H](C)CO)C[C@@H]2C)cc1	none
CN1c2ccc(-c3ccccc3)cc2[C@@H]2[C@@H](CCN2C(=O)c2ccccn2)[C@H]1CO	none
c1ccc(-c2nnsc2-c2nc3ccccc3[nH]2)cc1	FGF22 binding 43
C[C@@H]1CCCCO[C@@H](CN(C)Cc2ccc(Cl)c(Cl)c2)[C@@H](C)CN([C@H](C)CO)C(=O)c2cc(NC(=O)Nc3ccccc3)ccc2O1	none
O=c1[nH]c2cc([N+](=O)[O-])c([N+](=O)[O-])cc2[nH]c1=O	none (no result: E-sel inducer)
COC(=O)C[C@@H]1CC[C@@H]2[C@H](COc3ccc(NS(=O)(=O)c4cccc(F)c4)cc3C(=O)N2C)O1	none
C[C@@H]1CN([C@@H](C)CO)C(=O)Cc2cc(NS(=O)(=O)c3cn(C)cn3)ccc2O[C@@H]1CN(C)C(=O)Nc1ccc2c(c1)OCO2	DENV2 CPE 28
C=CCOc1ccc(C2NC(=S)NC(C)=C2C(=O)c2ccccc2)cc1OC (stereo unspecified)	none (no result: F508del corr, ERAP1 HTS inh, FGF22 binding, DENV2 CPE)
CC(=O)OCC(=O)C1=CCC2C3CCC4=CC(=O)C=CC4(C)C3(F)C(OC(C)=O)CC12C (stereo unspecified)	FGF22 binding 43 (no result: E-sel inducer)
C[C@H]1CN([C@@H](C)CO)S(=O)(=O)c2ccc(-c3ccc(F)cc3)cc2O[C@@H]1CN(C)C(=O)C1CCCCC1	DENV2 CPE 52.2
CCCN1C[C@@H](C)[C@H](OC)CN(C)C(=O)c2ccc(NC(=O)Nc3c(C)noc3C)cc2OC[C@@H]1C	DENV2 CPE 22
CC(C)c1ccc(S(=O)(=O)N2CCN(C(=O)c3ccco3)CC2)cc1	FGF22 binding 43.6
